Data as given in ChEMBL document CHEMBL1914355, “Discovery of new orally active prostaglandin D2 receptor antagonists” (Bioorg Med Chem, 2011).
≈ marks a conversion by molar mass, not a printed value.

How the values were obtained:
[1] = target: T1, Prostaglandin D2 receptor (Mus musculus, UniProt P70263); assay: Antagonist activity at mouse prostanoid DP receptor expressed in CHO cells assessed as inhibition of PGD2-induced intracellular cAMP production after 10 mins by enzyme immunoassay; format: functional, cell-based
T1 sequence (P70263 whole entry): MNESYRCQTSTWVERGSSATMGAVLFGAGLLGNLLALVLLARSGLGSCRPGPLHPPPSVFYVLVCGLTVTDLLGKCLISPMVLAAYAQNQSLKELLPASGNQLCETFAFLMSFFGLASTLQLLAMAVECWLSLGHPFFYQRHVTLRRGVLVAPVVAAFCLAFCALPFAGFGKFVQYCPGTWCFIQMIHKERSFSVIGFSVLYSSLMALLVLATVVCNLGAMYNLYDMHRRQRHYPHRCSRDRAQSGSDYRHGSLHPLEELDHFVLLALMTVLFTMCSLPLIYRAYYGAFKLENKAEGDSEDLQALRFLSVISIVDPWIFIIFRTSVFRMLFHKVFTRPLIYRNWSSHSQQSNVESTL
Method in brief: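 CHO cells expressing mDP seeded at 1 × 10⁵ cells/well and grown 2 days. They were rinsed and preincubated ~10 min at 37 °C in MEM with 2 µM diclofenac, then ~10 min in assay medium (MEM, 0.1% BSA, 1 mM IBMX, 2 µM diclofenac). Compound plus 10 nM PGD₂ was added for 10 min at 37 °C. TCA stop, tri-n-octylamine/chloroform extraction, cAMP by EIA. IC50 taken from % of maximal cAMP rise without compound.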

[2] = target: Prostacyclin receptor (Homo sapiens, UniProt P43119); assay: Displacement of [3H]Iloprost from human prostanoid IP receptor expressed in CHO cells after 30 mins by liquid scintillation counting; format: cell-based
Method in brief: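 Membranes from CHO cells stably expressing hIP were incubated with 5.0 nM [³H]iloprost and graded compound concentrations in 50 mM Tris-HCl (1 mM EDTA, 10 mM MgCl₂, pH 7.5) for 30 min at room temperature. Filters (GF/B) were washed with ice-cold Tris/NaCl pH 7.5, dried 60 min at 60 °C, and counted. Nonspecific binding used excess unlabeled iloprost. Ki = IC50/(1+[L]/Kd).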

[3] = Kinetic solubility of the compound; format: physicochemical; details: read-out: Kinetic_solubility
[4] = target: T2, Prostaglandin D2 receptor (Homo sapiens, UniProt Q13258); assay: Antagonist activity at prostanoid DP receptor in human platelet rich plasma assessed as inhibition of PGD2-induced intracellular cAMP production after 10 mins by enzyme immunoassay; format: functional, cell-based; details: in the assay text read “after 15 mins” for “after 10 mins”
T2 sequence (Q13258 whole entry): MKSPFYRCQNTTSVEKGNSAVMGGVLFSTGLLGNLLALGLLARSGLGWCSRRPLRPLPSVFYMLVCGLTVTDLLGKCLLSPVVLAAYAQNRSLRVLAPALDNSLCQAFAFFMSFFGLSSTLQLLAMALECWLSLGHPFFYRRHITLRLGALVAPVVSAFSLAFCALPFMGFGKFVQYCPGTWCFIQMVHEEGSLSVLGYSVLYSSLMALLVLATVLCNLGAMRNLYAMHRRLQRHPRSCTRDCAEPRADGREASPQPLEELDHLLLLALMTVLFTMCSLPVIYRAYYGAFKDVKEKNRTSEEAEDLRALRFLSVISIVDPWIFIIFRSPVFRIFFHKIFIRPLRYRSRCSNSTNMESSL
Method in brief: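 Human PRP with EDTA (~10 mmol/L) was spun at 1500 G for 15 min. Platelets were resuspended in PPP at 5.0 × 10⁵/µL with IBMX (8 mmol/L final) and an EP3 antagonist, then held 5 min at 37 °C. Compound was added for 10 min at 37 °C, then PGD₂ (3 µmol/L final) for 15 min. TCA stop, tri-n-octylamine extraction, cAMP EIA. IC50 derived from inhibition ratio.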

[5] = target: T1, Prostaglandin D2 receptor; assay: Displacement of [3H]-PGD2 from mouse DP receptor expressed in CHO cells after 20 mins by liquid scintillation counting; format: cell-based
Method in brief: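 CHO-mDP membranes were incubated with 2.5 nM [³H]PGD₂ and graded compound concentrations in 25 mM HEPES-NaOH (1 mM EDTA, 5 mM MgCl₂, 10 mM MnCl₂, pH 7.4) for 20 min at room temperature. Bound ligand was collected on GF/B filters and washed with ice-cold Tris/NaCl/0.01% BSA, pH 7.4. Nonspecific binding was defined with excess unlabeled PGD₂. IC50 came from the regression curve; Ki = IC50/(1+[L]/Kd).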

[6] = AUC (0 to infinity) in rat at 1 mg/kg, po administered as single dose; format: ADME, organism-based; design: time infinity, dose 1 mg/kg, route oral; details: plasma
Method in brief: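 Fasted male rats (n = 3) given a single oral dose of 1 mg/kg in 0.5% MC. Heparinized jugular vein blood sampled pre-dose and at 15, 30 min and 1, 2, 4, 6, 8, 24 h. Plasma separated by centrifugation at 4 °C and kept at -80 °C. AUC derived from the plasma concentration–time profile.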

[7] = Oral bioavailability in rat at 1 mg/kg administered as single dose; format: ADME, organism-based; details: in vivo
Method in brief: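 Fasted male rats (n = 3) were given 1 mg/kg orally in 0.5% methylcellulose and 1 mg/kg iv in 30% HP-β-CD/5% DMSO/NaHCO₃, each as a single dose. Plasma from serial jugular samples was analysed. Bioavailability was derived from oral versus iv exposure, corrected for dose (D_po, D_iv).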

[8] = Total clearance in rat at 1 mg/kg, iv administered as single dose; format: ADME, organism-based; design: dose 1 mg/kg, route intravenous; details: in vivo
Method in brief: (§1)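 Fasted male rats (n = 3) received a single 1 mg/kg iv dose in 30% HP-β-CD with 5% DMSO and 1 eq NaHCO₃. Jugular blood was drawn into heparin before dosing and at 5, 15, 30 min and 1, 2, 4, 6, 8, 24 h. Plasma was obtained by centrifugation at 4 °C. Parameters came from the plasma concentration-time course.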

[9] = system: Cavia porcellus; assay: Inhibition of PGD2-induced vascular permeability in Hartley guinea pig conjunctiva at 0.1 mg/kg, po administered 1 hr before antigen challenge measured after 30 mins; format: functional
Method in brief: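 Guinea pigs (n = 8) were dosed orally 1 h before topical PGD₂ challenge (20 µL/eye). 5% Evans blue (1 mL/kg iv) was given immediately after challenge. After 30 min the conjunctiva was excised and dye extracted in DMF at 37 °C, with absorbance read at 620 nm. Dunnett's test versus control.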

[10] = system: Cavia porcellus; assay: Inhibition of OVA-induced vascular permeability in Hartley guinea pig conjunctiva at 1 mg/kg, po administered 1 hr before antigen challenge measured after 30 mins; format: functional
Method in brief: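 Male Hartley guinea pigs were sensitized ip with OVA (1 mg) plus inactivated B. pertussis. Two weeks later they were challenged topically with OVA (1%, 20 µL/eye), followed at once by Evans blue (20 mg/kg iv). Compound was given orally 1 h before challenge (n = 7). After 30 min the conjunctiva was removed, dye was extracted in DMF at 37 °C, and A620 was read against a standard curve. Dunnett's test was used.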

[11] = Half life in rat at 1 mg/kg, iv administered as single dose; format: ADME, organism-based; design: dose 1 mg/kg, route intravenous; details: in vivo; method in brief: as §1
[12] = Volume of distribution at steady state in rat at 1 mg/kg, iv administered as single dose; format: ADME, organism-based; design: dose 1 mg/kg, route intravenous; details: in vivo, read-out: Vdss; method in brief: as §1
[13] = AUC (0 to infinity) in rat at 1 mg/kg, iv administered as single dose; format: ADME, organism-based; design: time infinity, dose 1 mg/kg, route intravenous; details: plasma
Method in brief: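 Single IV dose of 1 mg/kg to fasted male rats (n = 3). Vehicle: 30% HP-b-CD containing 5% DMSO with NaHCO3 (1 eq). Jugular vein blood taken in heparinized syringe pre-dose and at 5, 15, 30 min and 1, 2, 4, 6, 8, 24 h. Plasma obtained by centrifugation at 4 °C and stored at -80 °C. AUC derived from the plasma concentration–time course.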

[14] = Half life in rat at 1 mg/kg, po administered as single dose; format: ADME, organism-based; design: dose 1 mg/kg, route oral; details: in vivo
Method in brief: (§2)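 Fasted male rats (n = 3) received a single oral 1 mg/kg dose in 0.5% methylcellulose. Jugular blood was drawn into heparin before dosing and at 15, 30 min and 1, 2, 4, 6, 8, 24 h. Plasma was separated at 4 °C. Parameters came from the plasma concentration-time course.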

[15] = Cmax in rat at 1 mg/kg, po administered as single dose; details: in vivo
[16] = Cmax in rat at 1 mg/kg, po administered as single dose; format: ADME, organism-based; design: dose 1 mg/kg, route oral; details: in vivo; method in brief: as §2

Sequence of Prostacyclin receptor (P43119 whole entry): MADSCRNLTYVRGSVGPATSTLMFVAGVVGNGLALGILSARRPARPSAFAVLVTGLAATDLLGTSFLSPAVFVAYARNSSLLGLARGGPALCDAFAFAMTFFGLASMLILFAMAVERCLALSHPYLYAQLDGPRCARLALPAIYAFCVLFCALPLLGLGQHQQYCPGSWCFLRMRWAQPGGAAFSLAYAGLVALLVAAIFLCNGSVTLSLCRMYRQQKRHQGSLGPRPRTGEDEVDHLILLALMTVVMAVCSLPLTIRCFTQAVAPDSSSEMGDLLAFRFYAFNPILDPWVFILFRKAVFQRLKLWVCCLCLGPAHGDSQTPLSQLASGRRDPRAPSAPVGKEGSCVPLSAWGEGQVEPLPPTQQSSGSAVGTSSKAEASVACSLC

IC50 [1] [nM] | Ki [2] [µM] | Compound | further results
1.5 | > 10 | Cc1cc(OC[C@@H]2COc3ccccc32)cc(C)c1C(=O)Nc1cc(CC(=O)O)ccc1Cl | 
 | 2.7 | CN1C[C@@H](COc2ccc(C(=O)Nc3cccc(CC(=O)O)c3)c(Cl)c2)Oc2ccccc21 | 
27 | > 10 | Cc1cc(OCC2Oc3ccccc3O2)cc(C)c1C(=O)Nc1cc(CC(=O)O)ccc1Cl | 
 | 1.8 | Cc1cc(OC[C@@H]2CN(C)c3ccccc3O2)ccc1C(=O)Nc1cc(CC(=O)O)ccc1Cl | solubility kinetic [3]: 129 µg/mL (≈ 268 µM)
3.5 | > 10 | Cc1cc(OC[C@@H]2CN(C)c3ccccc3O2)cc(C)c1C(=O)Nc1cccc(CC(=O)O)c1 | 
26 | 1.7 | Cc1cc(C(=O)Nc2cc(C3(C(=O)O)CC3)ccc2Cl)c(C)cc1OC[C@@H]1CN(C)c2ccccc2O1 | IC50 [4]: 19 nM
1 | > 10 | Cc1cc(OC[C@@H]2CN(C)c3ccccc3O2)cc(C)c1C(=O)Nc1cc(C2(C(=O)O)CC2)ccc1Cl | solubility kinetic [3]: 321 µg/mL (≈ 616 µM)
43 | 3.3 | Cc1cc(C(=O)Nc2cc(C(C)(C)C(=O)O)ccc2Cl)c(C)cc1OC[C@@H]1CN(C)c2ccccc2O1 | IC50 [4]: 32 nM
4.3 | > 10 | Cc1cc(OC[C@@H]2COc3ccccc3O2)cc(C)c1C(=O)Nc1cc(CC(=O)O)ccc1Cl | 
14 | > 10 | Cc1cc(OC[C@@H]2Cc3ccccc3O2)cc(C)c1C(=O)Nc1cc(CC(=O)O)ccc1Cl | 
 | 2.5 | CN1C[C@@H](COc2ccc(C(=O)n3ccc4c(CC(=O)O)cccc43)cc2)Oc2ccccc21 | Ki [5]: 1700 nM
5.1 | 1.8 | Cc1cc(C(=O)Nc2cc(CC(=O)O)ccc2Cl)c(C)cc1OC[C@@H]1CN(C)c2ccccc2O1 | solubility kinetic [3]: 17 µg/mL (≈ 34.3 µM)
12 | 5.2 | Cc1ccc(CC(=O)O)cc1NC(=O)c1ccc(OC[C@@H]2CN(C)c3ccccc3O2)c(C)c1C | 
7.6 | > 10 | Cc1cc(OC[C@@H]2CN(C)c3ccccc3O2)cc(C)c1C(=O)Nc1cc(CC(=O)O)ccc1Cl | AUC(0-inf) [6]: 8120 ng·h/mL; IC50 [4]: 4.4 nM; bioavailability [7]: 72%; clearance [8]: 1.6 mL/min/kg; solubility kinetic [3]: 407 µg/mL (≈ 822 µM); inhibition in vivo at 0.1 mg/kg [9]: 55%; inhibition in vivo at 1 mg/kg [10]: 46%; half-life [11]: 372 min; Ki [5]: 6.4 nM; Vd [12]: 0.622 L/kg; AUC(0-inf) [13]: 11300 ng·h/mL; half-life [14]: 348 min; Cmax [15]: 930 ng/mL
7 | 3.3 | CN1C[C@@H](COc2ccc(C(=O)Nc3cc(C(C)(C)C(=O)O)ccc3Cl)c(Cl)c2)Oc2ccccc21 | IC50 [4]: 280 nM; solubility kinetic [3]: 139 µg/mL (≈ 263 µM)
22 | > 10 | Cc1c(OC[C@@H]2CN(C)c3ccccc3O2)ccc(C(=O)Nc2cccc(CC(=O)O)c2)c1C | 
 |  | Cc1cc2c(CC(=O)O)cccc2n1C(=O)c1ccc(OC[C@@H]2CN(C)c3ccccc3O2)cc1 | IC50 [4]: 57 nM; solubility kinetic [3]: 8.2 µg/mL (≈ 17.4 µM); inhibition in vivo at 0.1 mg/kg [9]: 67%
4.8 | > 10 | Cc1ccc(CC(=O)O)cc1NC(=O)c1c(C)cc(OC[C@@H]2CN(C)c3ccccc3O2)cc1C | 
24 | > 10 | Cc1ccc2c(c1)[C@H](COc1cc(C)c(C(=O)Nc3cc(CC(=O)O)ccc3Cl)c(C)c1)CO2 | 
 | > 10 | Cc1cc(OC[C@@H]2CN(C)c3ccccc3O2)ccc1C(=O)Nc1cc(CC(=O)O)ccc1F | 
 |  | CN1C[C@@H](COc2ccc(C(=O)Nc3cc(CC(=O)O)ccc3Cl)c(Cl)c2)Oc2ccccc21 | IC50 [4]: > 50 nM
 | 1.4 | Cc1ccc(CC(=O)O)cc1NC(=O)c1ccc(OC[C@@H]2CN(C)c3ccccc3O2)cc1Cl | 
54 | 3.5 | Cc1c(OC[C@@H]2CN(C)c3ccccc3O2)ccc(C(=O)Nc2cc(CC(=O)O)ccc2Cl)c1C | Ki [5]: 28 nM
0.7 | > 10 | Cc1cc(OC[C@@H]2CN(C)c3ccccc3O2)cc(C)c1C(=O)Nc1cc(C(C)(C)C(=O)O)ccc1Cl | AUC(0-inf) [6]: 8280 ng·h/mL; IC50 [4]: 8.1 nM; bioavailability [7]: 87%; clearance [8]: 1.8 mL/min/kg; solubility kinetic [3]: 490 µg/mL (≈ 937 µM); inhibition in vivo at 0.1 mg/kg [9]: 58%; Cmax [16]: 1670 ng/mL; half-life [11]: 390 min; Vd [12]: 0.669 L/kg; AUC(0-inf) [13]: 9520 ng·h/mL; half-life [14]: 336 min
5.7 | 2.6 | Cc1ccc(CC(=O)O)cc1NC(=O)c1cc(C)c(OC[C@@H]2CN(C)c3ccccc3O2)cc1C | 
28 | > 10 | Cc1cc(C(=O)Nc2cccc(CC(=O)O)c2)c(C)cc1OC[C@@H]1CN(C)c2ccccc2O1 | 
14 | 0.52 | CN1C[C@@H](COc2ccc(C(=O)Nc3cc(C(F)(F)C(=O)O)ccc3Cl)c(Cl)c2)Oc2ccccc21 | 
